According to ChEMBL document CHEMBL3616394 (Eur J Med Chem, 2015):
Activity calls are given as the source filed them. The rule behind the calls is not given here.

What was measured:
[1] = biological target: Neuronal acetylcholine receptor; alpha3/beta4 (Rattus norvegicus, UniProt P04757+P12392); assay: Displacement of [3H]epibatidine from rat alpha3beta4 nACHR expressed in HEK293 cells after 4 hrs by scintillation counting assay; assay type: cell-based; conditions: for pKi: hek293
[2] = biological target: T1, Neuronal acetylcholine receptor; alpha4/beta2 (Rattus norvegicus, UniProt P09483+P12390); assay: Displacement of [3H]epibatidine from rat alpha4beta2 nAChR expressed in HEK293 cells after 4 hrs by scintillation counting assay; assay type: cell-based
[3] = biological target: Neuronal acetylcholine receptor; alpha4/beta4 (Rattus norvegicus, UniProt P09483+P12392); assay: Displacement of [3H]epibatidine from rat alpha4beta4 nACHR expressed in HEK293 cells after 4 hrs by scintillation counting assay; assay type: cell-based; conditions: for pKi: hek293
[4] = biological target: T2, Neuronal acetylcholine receptor subunit alpha-4/beta-2 (Mus musculus) (UniProt Q9ERK7+O70174); assay: Agonist activity at recombinant mouse alpha4beta2 nAChR expressed in HEK293 cells at >=100 uM after 30 min by FLIPR potential blue assay; assay type: cell-based
Outline: (§1)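 FLIPR membrane potential (FMP) dye assay on α4β2-HEK293T cells. Cells were washed in Krebs buffer (pH 7.4) and loaded with dye (0.5 mg/ml) for 30 min at 37 °C. Emission at 565 nm with excitation at 525 nm was read 20 s before and 70 s after ligand addition. Response was the ΔFU between maximal levels. Duplicate wells, at least three experiments.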

[5] = biological target: T3, Neuronal acetylcholine receptor; alpha3/beta4 (Rattus norvegicus) (UniProt P04757+P12392); assay: Agonist activity at recombinant rat alpha3beta4 nAChR expressed in HEK293 cells at 300 uM after 30 min by FLIPR potential blue assay; assay type: cell-based
Outline: (§2)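 Stable rat α3β4 HEK293 cells were loaded with FMP dye (0.5 mg/ml) in Krebs-HEPES buffer, pH 7.4, for 30 min at 37 °C. For antagonist runs, the test compound was included in the dye buffer and EC70-EC80 ACh was then added. Fluorescence was read at ex 525/em 565 nm, 20 s before and 70 s after ligand addition, and ΔFU taken. Runs were done in duplicate, at least three times.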

[6] = biological target: T1, Neuronal acetylcholine receptor; alpha4/beta2; assay: Displacement of [3H]epibatidine from rat alpha4beta2 nAChR expressed in HEK293 cells after 4 hr by scintillation counting assay
[7] = biological target: T2, Neuronal acetylcholine receptor subunit alpha-4/beta-2 (Mus musculus); assay: Agonist activity at recombinant mouse alpha4beta2 nAChR expressed in HEK293 cells at >=30 uM after 30 min by FLIPR potential blue assay; assay type: cell-based; outline: as §1
[8] = biological target: T3, Neuronal acetylcholine receptor; alpha3/beta4 (Rattus norvegicus); assay: Antagonist activity at recombinant rat alpha3beta4 nAChR expressed in HEK293 cells assessed as inhibition of acetylcholine-induced effect at >=100 uM after 30 min by FLIPR potential blue assay; assay type: cell-based; outline: as §2
[9] = biological target: Neuronal acetylcholine receptor subunit alpha-4/beta-2 (Mus musculus, UniProt O70174+Q9ERK7); assay: Antagonist activity at recombinant mouse alpha4beta2 nAChR expressed in HEK293 cells assessed as inhibition of acetylcholine-induced effect after 30 min by FLIPR potential blue assay; assay type: cell-based
Outline: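 FMP dye assay on α4β2-HEK293T cells. Antagonist was dissolved in the dye-loading Krebs buffer (pH 7.4) and preincubated 30 min at 37 °C. EC70–EC80 ACh was then added as final agonist. 565 nm emission was read before and after addition, and inhibition curves were built from ΔFU at eight concentrations. IC50 fitted; duplicate, at least three experiments.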

[10] = biological target: T1, Neuronal acetylcholine receptor; alpha4/beta2; assay: Agonist activity at rat (alpha4)3(beta2)2 nAChR expressed in Xenopus oocyte by two electrode voltage-clamp electrophysiology assay
Outline: (§3)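 Xenopus laevis oocytes were injected with about 25 ng total cRNA for rat α4 and β2. The α4:β2 ratio was 1:4 for (α4)2(β2)3 and 10:1 for (α4)3(β2)2. Oocytes were kept at 15-18 °C and recorded 2-5 days later, clamped at -60 mV. Peak currents were taken across 10 nM-10 mM agonist, with 10 min washes between applications. Currents were normalised on the same oocyte to ACh, 300 µM at (α4)2(β2)3 and 1 mM at (α4)3(β2)2.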

[11] = Binding affinity to Aplysia californica AChBP after 300 seconds by SPR biosensor analysis
[12] = biological target: Neuronal acetylcholine receptor; alpha4/beta2 (Rattus norvegicus) (UniProt P09483+P12390); assay: Agonist activity at rat (alpha4)3(beta2)2 nAChR expressed in Xenopus oocyte by two electrode voltage-clamp electrophysiology assay relative to acetylcholine; outline: as §3
[13] = biological target: T1, Neuronal acetylcholine receptor; alpha4/beta2; assay: Agonist activity at rat (alpha4)2(beta2)3 nAChR expressed in Xenopus oocyte by two electrode voltage-clamp electrophysiology assay; outline: as §3
[14] = biological target: T2, Neuronal acetylcholine receptor subunit alpha-4/beta-2 (Mus musculus); assay: Agonist activity at recombinant mouse alpha4beta2 nAChR expressed in HEK293 cells at 300 uM after 30 min by FLIPR potential blue assay; assay type: cell-based; outline: as §1

T2 sequence (O70174 31-629 partner limits assumed): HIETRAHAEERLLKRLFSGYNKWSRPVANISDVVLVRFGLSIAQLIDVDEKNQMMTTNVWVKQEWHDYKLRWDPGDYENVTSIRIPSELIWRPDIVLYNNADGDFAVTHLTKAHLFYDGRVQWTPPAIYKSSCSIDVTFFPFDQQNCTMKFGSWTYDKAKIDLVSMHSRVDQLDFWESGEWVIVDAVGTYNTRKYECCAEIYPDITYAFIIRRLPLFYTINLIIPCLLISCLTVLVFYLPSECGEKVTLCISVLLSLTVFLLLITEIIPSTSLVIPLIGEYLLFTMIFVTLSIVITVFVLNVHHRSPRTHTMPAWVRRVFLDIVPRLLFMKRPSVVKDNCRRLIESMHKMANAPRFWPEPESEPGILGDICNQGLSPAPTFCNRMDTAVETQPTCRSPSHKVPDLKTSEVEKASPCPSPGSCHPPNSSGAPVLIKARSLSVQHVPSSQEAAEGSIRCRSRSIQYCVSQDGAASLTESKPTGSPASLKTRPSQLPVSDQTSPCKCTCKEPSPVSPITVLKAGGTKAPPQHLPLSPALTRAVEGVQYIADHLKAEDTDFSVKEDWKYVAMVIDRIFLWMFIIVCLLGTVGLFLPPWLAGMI
T2 sequence (Q9ERK7 26-501 limits assumed): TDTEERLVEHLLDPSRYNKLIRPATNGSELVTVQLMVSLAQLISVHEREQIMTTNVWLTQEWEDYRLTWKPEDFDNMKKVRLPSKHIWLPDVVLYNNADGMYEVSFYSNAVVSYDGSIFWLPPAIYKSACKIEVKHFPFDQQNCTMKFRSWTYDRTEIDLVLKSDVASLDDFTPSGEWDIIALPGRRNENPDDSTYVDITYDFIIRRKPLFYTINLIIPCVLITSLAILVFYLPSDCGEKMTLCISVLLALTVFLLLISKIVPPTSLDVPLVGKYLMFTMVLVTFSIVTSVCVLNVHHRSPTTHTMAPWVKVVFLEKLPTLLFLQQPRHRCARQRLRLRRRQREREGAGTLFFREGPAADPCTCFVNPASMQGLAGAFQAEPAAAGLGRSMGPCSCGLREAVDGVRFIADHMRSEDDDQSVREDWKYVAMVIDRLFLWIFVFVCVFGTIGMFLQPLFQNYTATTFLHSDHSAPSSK
Sequence of Neuronal acetylcholine receptor; alpha4/beta4 (P09483 whole entry): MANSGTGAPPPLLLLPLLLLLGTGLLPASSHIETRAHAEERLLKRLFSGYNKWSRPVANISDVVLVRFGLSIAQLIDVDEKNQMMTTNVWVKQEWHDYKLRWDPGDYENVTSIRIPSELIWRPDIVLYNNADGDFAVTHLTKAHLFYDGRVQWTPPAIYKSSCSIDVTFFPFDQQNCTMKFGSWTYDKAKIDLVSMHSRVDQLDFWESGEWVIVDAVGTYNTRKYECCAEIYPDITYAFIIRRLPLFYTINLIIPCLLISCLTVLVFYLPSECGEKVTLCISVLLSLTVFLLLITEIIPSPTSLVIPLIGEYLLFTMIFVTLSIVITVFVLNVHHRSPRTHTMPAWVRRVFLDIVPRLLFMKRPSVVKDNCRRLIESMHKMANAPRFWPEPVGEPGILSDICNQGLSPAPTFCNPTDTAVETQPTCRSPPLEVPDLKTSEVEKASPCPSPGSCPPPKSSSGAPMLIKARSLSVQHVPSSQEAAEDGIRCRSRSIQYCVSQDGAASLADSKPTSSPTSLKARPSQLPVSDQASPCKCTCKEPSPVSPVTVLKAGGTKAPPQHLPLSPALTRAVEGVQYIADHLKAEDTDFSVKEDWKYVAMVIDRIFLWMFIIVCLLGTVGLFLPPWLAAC
Sequence of Neuronal acetylcholine receptor; alpha4/beta4 (P12392 whole entry): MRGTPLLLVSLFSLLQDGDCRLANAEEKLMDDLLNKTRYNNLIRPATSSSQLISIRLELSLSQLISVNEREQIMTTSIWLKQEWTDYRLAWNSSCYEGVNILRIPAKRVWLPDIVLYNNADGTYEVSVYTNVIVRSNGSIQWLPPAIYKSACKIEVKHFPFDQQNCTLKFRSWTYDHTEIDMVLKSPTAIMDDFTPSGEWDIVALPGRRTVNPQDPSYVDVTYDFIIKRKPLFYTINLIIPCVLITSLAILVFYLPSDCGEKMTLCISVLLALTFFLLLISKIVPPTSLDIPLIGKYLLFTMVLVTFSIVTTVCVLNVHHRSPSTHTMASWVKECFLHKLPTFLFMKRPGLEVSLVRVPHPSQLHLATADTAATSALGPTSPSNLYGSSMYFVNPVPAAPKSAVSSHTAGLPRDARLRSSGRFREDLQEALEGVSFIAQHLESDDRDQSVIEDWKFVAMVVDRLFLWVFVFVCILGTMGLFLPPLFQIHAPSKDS
T1 sequence (P09483 whole entry): as the sequence (P09483 whole entry) above
T1 sequence (P12390 whole entry): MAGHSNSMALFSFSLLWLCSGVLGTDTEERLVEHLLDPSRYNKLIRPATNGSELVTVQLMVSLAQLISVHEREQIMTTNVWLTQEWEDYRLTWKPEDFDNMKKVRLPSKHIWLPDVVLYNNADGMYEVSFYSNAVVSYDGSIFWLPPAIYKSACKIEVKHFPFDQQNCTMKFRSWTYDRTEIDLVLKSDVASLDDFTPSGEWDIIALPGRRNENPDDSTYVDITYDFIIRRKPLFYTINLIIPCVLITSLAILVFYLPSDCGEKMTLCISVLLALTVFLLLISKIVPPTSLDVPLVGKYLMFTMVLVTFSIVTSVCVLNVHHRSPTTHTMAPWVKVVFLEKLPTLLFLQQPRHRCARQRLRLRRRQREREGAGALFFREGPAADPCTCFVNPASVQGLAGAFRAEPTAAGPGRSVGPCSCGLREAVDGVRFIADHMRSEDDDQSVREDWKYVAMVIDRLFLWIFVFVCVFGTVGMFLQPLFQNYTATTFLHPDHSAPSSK
Sequence of Neuronal acetylcholine receptor; alpha3/beta4 (P04757 whole entry): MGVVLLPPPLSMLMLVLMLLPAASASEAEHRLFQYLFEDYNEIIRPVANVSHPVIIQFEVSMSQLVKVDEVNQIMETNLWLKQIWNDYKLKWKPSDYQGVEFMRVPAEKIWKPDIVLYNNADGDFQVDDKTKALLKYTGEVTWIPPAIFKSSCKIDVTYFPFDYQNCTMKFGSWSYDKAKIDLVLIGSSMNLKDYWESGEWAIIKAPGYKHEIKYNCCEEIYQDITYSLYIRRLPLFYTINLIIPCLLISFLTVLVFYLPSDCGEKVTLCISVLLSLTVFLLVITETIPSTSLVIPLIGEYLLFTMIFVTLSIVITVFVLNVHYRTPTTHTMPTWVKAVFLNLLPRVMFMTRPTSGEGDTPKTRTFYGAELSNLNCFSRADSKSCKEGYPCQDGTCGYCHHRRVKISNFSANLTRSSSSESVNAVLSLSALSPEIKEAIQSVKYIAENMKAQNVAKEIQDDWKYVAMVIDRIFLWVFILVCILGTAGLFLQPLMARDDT
Sequence of Neuronal acetylcholine receptor; alpha3/beta4 (P12392 whole entry): as the sequence (P12392 whole entry) above
Sequence of Neuronal acetylcholine receptor subunit alpha-4/beta-2 (Q9ERK7 whole entry): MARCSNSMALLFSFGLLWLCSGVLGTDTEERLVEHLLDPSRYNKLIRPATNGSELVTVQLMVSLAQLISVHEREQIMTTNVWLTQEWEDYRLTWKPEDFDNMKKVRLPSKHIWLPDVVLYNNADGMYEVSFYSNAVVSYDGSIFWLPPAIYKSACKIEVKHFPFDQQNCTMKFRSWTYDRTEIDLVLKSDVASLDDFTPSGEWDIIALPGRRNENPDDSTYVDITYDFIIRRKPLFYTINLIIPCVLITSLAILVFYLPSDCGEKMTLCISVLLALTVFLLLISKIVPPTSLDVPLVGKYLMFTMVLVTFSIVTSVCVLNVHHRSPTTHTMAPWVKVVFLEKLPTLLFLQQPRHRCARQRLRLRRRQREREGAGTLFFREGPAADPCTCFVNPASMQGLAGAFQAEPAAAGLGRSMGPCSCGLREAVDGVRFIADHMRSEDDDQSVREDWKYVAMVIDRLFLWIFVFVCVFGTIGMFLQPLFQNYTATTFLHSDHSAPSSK
Sequence of Neuronal acetylcholine receptor subunit alpha-4/beta-2 (O70174 whole entry): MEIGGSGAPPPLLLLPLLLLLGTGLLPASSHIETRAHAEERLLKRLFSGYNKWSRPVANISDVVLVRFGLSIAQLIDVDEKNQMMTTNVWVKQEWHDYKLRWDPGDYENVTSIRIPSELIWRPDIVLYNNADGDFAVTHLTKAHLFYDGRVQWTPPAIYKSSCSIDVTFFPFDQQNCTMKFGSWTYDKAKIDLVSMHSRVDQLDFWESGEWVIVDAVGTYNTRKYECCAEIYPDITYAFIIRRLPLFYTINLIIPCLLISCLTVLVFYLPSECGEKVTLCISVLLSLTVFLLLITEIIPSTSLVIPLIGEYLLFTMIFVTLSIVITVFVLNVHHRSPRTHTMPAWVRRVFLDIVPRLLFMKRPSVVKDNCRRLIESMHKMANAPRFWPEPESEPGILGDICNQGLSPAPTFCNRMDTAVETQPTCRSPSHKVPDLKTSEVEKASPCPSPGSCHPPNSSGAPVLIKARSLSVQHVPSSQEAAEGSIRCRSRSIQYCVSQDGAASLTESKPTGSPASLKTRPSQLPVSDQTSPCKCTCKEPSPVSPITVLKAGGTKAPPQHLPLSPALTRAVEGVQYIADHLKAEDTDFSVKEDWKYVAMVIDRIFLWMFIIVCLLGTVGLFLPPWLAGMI

Row | SMILES | Ki ([1]; read-out: Ki) | Ki [2] | Ki [3] | also measured
1 | CN(C)C(=O)OCCC(COc1ccc(F)cc1)N(C)C (stereo not drawn) | 300 µM | 500 µM | 100 µM | –
2 | CN(C)C(=O)OCCC(CCCc1ccccc1)N(C)C (stereo not drawn) | 13 µM | 1.9 µM | 4.9 µM | Activity [4]: Active; Activity [5]: Active
3 | c1ccc(CN2CCN(c3cccnc3)CC2)cc1 | > 300 µM | 9.6 µM | 100 µM | Ki ([1]; read-out: pKi (converted)): > 316 µM
4 | CN(C)C(=O)OCCC(CCC(O)c1ccccc1)N(C)C (stereo not drawn) | 5.9 µM | 30 µM | 6.7 µM | Ki ([1]; read-out: pKi (converted)): 6.03 µM
5 | c1ccc(CCN2CCCN(c3cccnc3)CC2)cc1 | 3.4 µM | 0.11 µM | 2.4 µM | –
6 | c1cncc(N2CCCNCC2)c1 | – | – | – | Ki [6]: 0.00072 µM
7 | CN(C)C(=O)OCCC(CCCCc1ccccc1)N(C)C (stereo not drawn) | 11 µM | 1.1 µM | 4.4 µM | Activity [4]: Active; Activity [5]: Active
8 | CN(C)C(CCCCc1ccccc1)CCOc1nccn1C (stereo not drawn) | 8.3 µM | 0.76 µM | 3.7 µM | Activity [7]: Active
9 | CC(CCOC(=O)N(C)C)N(C)CC(O)Cc1ccccc1 (stereo not drawn) | > 1000 µM | 500 µM | 100 µM | pKi [1]: < 3
10 | CNC(=O)OCCC(C)N(C)Cc1ccccc1 (stereo not drawn) | 300 µM | 300 µM | 300 µM | –
11 | Brc1cccc(CCN2CCCN(c3cccnc3)CC2)c1 | 0.78 µM | 0.13 µM | 1.9 µM | –
12 | C(=C\N1CCCN(c2cccnc2)CC1)/c1ccccc1 | 2.9 µM | 0.099 µM | 1.6 µM | inhibition [8]: inactive; IC50 [9]: 1.1 µM
13 | c1ccc(CN2CCCN(c3cccnc3)CC2)cc1 | 2.6 µM | 0.104 µM | 3.4 µM | EC50 [10]: 7.9 µM; Kd [11]: > 1 µM; pKd [11]: < 6; Rmax [12]: 6; EC50 [13]: 1.8 µM
14 | CC(CCOC(=O)N(C)C)N(C)CCCc1ccccc1 (stereo not drawn) | > 1000 µM | 300 µM | > 1000 µM | pKi [1]: < 3; pKi [3]: < 3
15 | Brc1ccc(N2CCCN(CCCc3ccccc3)CC2)cn1 | 2.2 µM | 0.82 µM | 1.5 µM | –
16 | CN(C)C(=O)OCCC(COc1ccccn1)N(C)C (stereo not drawn) | 300 µM | 100 µM | 300 µM | –
17 | CNC(=O)OCCC(CCCc1ccccc1)N(C)C (stereo not drawn) | 100 µM | 11 µM | 30 µM | Activity [4]: Active; Activity [5]: Active
18 | CNC(=O)OCCC(CCCCCc1ccccc1)N(C)C (stereo not drawn) | 50 µM | 2.7 µM | 4.5 µM | –
19 | CNC(=O)OCCC(C)N(C)CCCc1ccccc1 (stereo not drawn) | > 1000 µM | 50 µM | > 1000 µM | pKi [1]: < 3; pKi [3]: < 3
20 | CNC(=O)OCCC(C)N(C)CCc1ccccc1 (stereo not drawn) | 300 µM | 30 µM | 300 µM | –
21 | CN1[C@@H](CC(=O)c2ccccc2)CCC[C@H]1C[C@H](O)c1ccccc1 [LOBELINE] | – | – | – | Kd [11]: 0.013 µM; pKd [11]: 7.9
22 | CNC(=O)OCCC(CCCCc1ccccc1)N(C)C (stereo not drawn) | 100 µM | 3.6 µM | 30 µM | Activity [4]: Active; Activity [5]: Active
23 | c1ccc(CCCN2CCCN(c3cccnc3)CC2)cc1 | 3.8 µM | 0.082 µM | 3.8 µM | Kd [11]: > 1 µM; pKd [11]: < 6
24 | CNC(=O)OCCC(CCC(O)c1ccccc1)N(C)C (stereo not drawn) | > 300 µM | 100 µM | 100 µM | Ki ([1]; read-out: pKi (converted)): > 316 µM
25 | c1ccc(CCCN2CCN(c3cccnc3)CC2)cc1 | 20 µM | 0.49 µM | 3.5 µM | Activity [4]: Active; Activity [5]: Active
26 | CNC(=O)OCCC(C)N(C)CC(O)c1ccccc1 (stereo not drawn) | 1000 µM | 300 µM | 300 µM | –
27 | c1ccc(CCN2CCN(c3cccnc3)CC2)cc1 | 8.2 µM | 0.56 µM | 8.9 µM | Activity [14]: Active; Activity [5]: Active
